In assay [1] the test system is Heliothis virescens. Description: Insecticidal activity against Heliothis virescens (tobacco budworm) second-instar larvae infested on 25 ppm compound pre-treated cotton cotyledon disk assessed as insect mortality measured 5 days post compound treatment under green house conditions. The class given is functional. An outline of the steps:
(§1)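 Leaf disks treated, air-dried and placed singly in cups. Cotton cotyledon disks each get one second-instar tobacco budworm larva; cabbage leaf disks each get one second-instar cabbage looper larva. Cups are capped and held in a growth chamber at 25 °C, 50-55% RH, 14 h light/10 h dark for 5 days.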

For assay [2], the system named is Bemisia tabaci.
Assay [3] concerns Trichoplusia ni. Description: Insecticidal activity against Trichoplusia ni (cabbage looper) second-instar larvae infested on 400 ppm compound pre-treated cabbage leaf disk assessed as insect mortality measured 5 days post compound treatment under green house conditions. The class given is functional. The conditions noted are these: at 400 ppm.
Assay [4] has as its system Tetranychus urticae. The assay is described as follows: Insecticidal activity against female Tetranychus urticae (two-spotted spider mite) infested cotton leaf disks followed by 2.5 ppm compound spraying after oviposit assessed as insect mortality measured after 6 days post compound application under green house conditions. The assay is classed as functional. The conditions noted are these: foliar, 144 h.

For assay [5], the system named is Aphis gossypii. The assay is described as follows: Insecticidal activity against Aphis gossypii (cotton aphid) infested one week old Crookneck squash plants assessed as insect mortality at 50 ppm measured after 3 days post compound application under green house conditions. Conditions: 72 h. The assay is classed as functional.
The test system of assay [6] is Spodoptera exigua. Description: Insecticidal activity against Spodoptera exigua second-instar larvae feeded on 400 ppm compound treated lepidopteran diet assessed as insect mortality measured 5 days post compound treatment under green house conditions. The assay is classed as functional. Conditions: at 400 ppm.
Assay [7] has as its system Trichoplusia ni. The assay is described as follows: Insecticidal activity against Trichoplusia ni (cabbage looper) second-instar larvae infested on 25 ppm compound pre-treated cabbage leaf disk assessed as insect mortality measured 5 days post compound treatment under green house conditions. The class given is functional. An outline of the steps: as §1
Assay [8] concerns Aphis gossypii. Description: Insecticidal activity against Aphis gossypii (cotton aphid) infested one week old Crookneck squash plants assessed as insect mortality measured after 3 days post compound application under green house conditions. The assay is classed as functional. The conditions noted are these: for LC50: Aphis gossypii, 72 h.
The subject of assay [9] is Spodoptera exigua. Description: Insecticidal activity against Spodoptera exigua second-instar larvae feeded on 25 ppm compound treated lepidopteran diet assessed as insect mortality measured 5 days post compound treatment under green house conditions. The assay is classed as functional.
A further assay has as its system Myzus persicae. Description: Insecticidal activity against Myzus persicae (green peach aphid) assessed as insect mortality at 50 ppm. The class given is functional.
Assay [10] relates to Heliothis virescens. The assay is described as follows: Insecticidal activity against Heliothis virescens (tobacco budworm) second-instar larvae infested on 400 ppm compound pre-treated cotton cotyledon disk assessed as insect mortality measured 5 days post compound treatment under green house conditions. The class given is functional.
The test system of assay [11] is Bemisia tabaci. The assay is described as follows: Insecticidal activity against Bemisia tabaci (sweet potato whitefly) second-instar larvae infested five weeks old cotton plants followed by compound 250 ppm compound spraying after insect oviposit assessed as insect mortality measured 13 days post compound treatment under green house conditions. The class given is functional.

The subject of assay [12] is Aphis gossypii.
Assay [13] relates to Trichoplusia ni. Description: Insecticidal activity against Trichoplusia ni (cabbage looper) second-instar larvae infested on compound pre-treated cabbage leaf disk assessed as insect mortality measured 5 days post compound treatment under green house conditions. The assay is classed as functional. The conditions noted are these: Trichoplusia ni, foliar. The procedure, abridged: as §1

The test system of assay [14] is Heliothis virescens. Description: Insecticidal activity against Heliothis virescens (tobacco budworm) second-instar larvae infested on compound pre-treated cotton cotyledon disk assessed as insect mortality measured 5 days post compound treatment under green house conditions. The assay is classed as functional. The conditions noted are these: Heliothis virescens. The procedure, abridged:
as §1

The subject of assay [15] is Spodoptera exigua. Description: Insecticidal activity against Spodoptera exigua second-instar larvae feeded on compound treated lepidopteran diet assessed as insect mortality measured 5 days post compound treatment under green house conditions. The conditions noted are these: Spodoptera exigua, 120 h. The assay is classed as functional.
For assay [16], the system named is Tetranychus urticae. Description: Insecticidal activity against female Tetranychus urticae (two-spotted spider mite) infested cotton leaf disks followed compound spraying after oviposit assessed as insect mortality measured after 6 days post compound application under green house conditions. The assay is classed as functional. Conditions: for LC50: Tetranychus urticae, foliar, 144 h.

In brackets after ≈: the same amount, converted by molar mass. Activity calls are given as the source filed them. The rule behind the calls is not given here.

Usually mortality stands for the percentage killed. As a reminder, the LC50 is the concentration lethal to half of the exposed cells or organisms. As for `Cc1cc(-c2ccc(Cl)cc2F)sc1-c1nc(-c2c(F)cccc2Cl)nn1C`, the mortality with Heliothis virescens [1] amounted to 20%; in the assay on Trichoplusia ni [3], 90%; with Spodoptera exigua [6] it was 70%; in the assay with Trichoplusia ni [7], 40%; in the assay with Spodoptera exigua [9] it was 0%; in the assay on Heliothis virescens [10] it was 90%. The mortality entry in the assay with Bemisia tabaci [2] was “inactive”. Moreover, the mortality at 2.5 ppm in the assay on Tetranychus urticae [4] was 90%. For the same compound, the mortality at 50 ppm with Aphis gossypii [5] is below 50%. For the same compound, the LC50 in the assay on Aphis gossypii [8] stood at 4.93 µg/mL (≈ 11.3 µM); in the assay with Myzus persicae, 91 µg/mL (≈ 209 µM).

Turning to `Cc1cc(-c2ccc(F)c(F)c2)sc1-c1nc(-c2c(F)cccc2Cl)nn1C`, the mortality with Bemisia tabaci [11] turned out to be 90%; in the assay on Heliothis virescens [1], 20%; in the assay on Trichoplusia ni [3], 90%; with Spodoptera exigua [6], 90%; in the assay on Trichoplusia ni [7], 40%; in the assay with Spodoptera exigua [9] it was 0%. Besides, the mortality in the assay on Heliothis virescens [10] is 90%. Besides, in the assay with Tetranychus urticae [4], the mortality at 2.5 ppm was determined as 60%. In the assay with Aphis gossypii [5], the mortality at 50 ppm is below 50%. Besides, in the assay on Aphis gossypii [8], the LC90 worked out at 22.3 ppm. Moreover, the LC50 is 4.41 µg/mL (≈ 10.5 µM) with Aphis gossypii [8] and 88 µg/mL (≈ 210 µM) with Myzus persicae.

Consider `Cc1cc(-c2ccc(F)c(Cl)c2)sc1-c1nc(-c2c(F)cccc2Cl)nn1C`, for which the mortality in the assay on Heliothis virescens [1] is 0%; in the assay with Trichoplusia ni [3] it was 90%; in the assay on Spodoptera exigua [6], 80%; in the assay with Trichoplusia ni [7] it was 60%; in the assay on Spodoptera exigua [9], 0%; with Heliothis virescens [10], 90%. The mortality entry in the assay on Bemisia tabaci [2] and in the assay with Aphis gossypii [12] was “inactive” in each case. The mortality at 2.5 ppm in the assay with Tetranychus urticae [4] was 60%. Also, the LC50 was determined as 9.28 µg/mL (≈ 21.3 µM) in the assay with Aphis gossypii [8] and 55 µg/mL (≈ 126 µM) with Myzus persicae.

Turning to `Cc1cc(-c2ccc(OC(F)(F)C(F)Cl)cc2)sc1-c1nc(-c2c(F)cccc2Cl)nn1C` (stereo unspecified), the mortality is given as below 50% in the assay on Bemisia tabaci [11], 90% in the assay on Trichoplusia ni [3], 60% with Spodoptera exigua [6] and 90% in the assay with Heliothis virescens [10]. The LC50 in the assay on Trichoplusia ni [13] was below 1.6 µg/mL; with Heliothis virescens [14], below 1.6 µg/mL; in the assay with Aphis gossypii [8], below 0.5 µg/mL; with Myzus persicae, below 3.1 µg/mL; in the assay on Spodoptera exigua [15], below 1.79 µg/mL; in the assay on Tetranychus urticae [16] it was below 0.1 µg/mL. Besides, the mortality at 2.5 ppm in the assay with Tetranychus urticae [4] turned out to be 90%. Moreover, the mortality at 50 ppm in the assay on Aphis gossypii [5] amounted to 90%. Moreover, the LC90 in the assay with Tetranychus urticae [16] is reported as 2.07 ppm.

For `Cc1cc(-c2ccc(OC(F)(F)F)cc2)sc1-c1nc(-c2c(F)cccc2Cl)nn1C`, in the assay with Bemisia tabaci [2], the mortality result was “inactive”. Also, the LC50 in the assay on Trichoplusia ni [13] was below 1.6 µg/mL; in the assay on Heliothis virescens [14], 225 µg/mL (≈ 481 µM); with Aphis gossypii [8], 0.5 µg/mL (≈ 1.07 µM); in the assay on Myzus persicae it was 13.7 µg/mL (≈ 29.3 µM); in the assay with Spodoptera exigua [15] it was below 1.6 µg/mL; in the assay on Tetranychus urticae [16] it was below 0.04 µg/mL. Besides, the mortality in the assay with Trichoplusia ni [3] stood at 90%; in the assay on Spodoptera exigua [6], 90%; in the assay on Heliothis virescens [10], 80%. Further, the mortality at 2.5 ppm in the assay with Tetranychus urticae [4] amounted to 90%. Besides, the mortality at 50 ppm with Aphis gossypii [5] was 60%. Further, the results for the LC90 in the assay on Aphis gossypii [8] and in the assay with Tetranychus urticae [16] were 12.8 ppm and 0.151 ppm, respectively.

For the origin of these results see ChEMBL document CHEMBL3044558, “Structure-activity relationship development of dihaloaryl triazole compounds as insecticides and acaricides. 1. Phenyl thiophen-2-yl triazoles” (2007).
